In ChEMBL document CHEMBL1155718, “The complestatins as HIV-1 integrase inhibitors. Efficient isolation, structure elucidation, and inhibitory activities of isocomplestatin, chloropeptin I, new complestatins, A and B, and acid-hydrolysis products of chloropeptin I” (J Nat Prod, 2001):

Columns and labels:
[1] = molecular target: T1, Human immunodeficiency virus type 1 integrase (Human immunodeficiency virus 1, UniProt Q7ZJM1); experiment: Inhibition of HIV1 integrase 3' processing/strand transfer coupled activity
Procedure, shortened: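 In vitro assay with recombinant HIV-1 integrase that recapitulates the staged integration process, measuring coupled 3′-processing and strand transfer. IC50 was reported.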

[2] = molecular target: T1, Human immunodeficiency virus type 1 integrase; experiment: Inhibition of HIV1 integrase strand transfer activity
Procedure, shortened: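 Staged strand transfer assay using complexes preassembled on viral donor DNA with recombinantly expressed HIV-1 integrase. IC50 was reported.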

[3] = system: Human immunodeficiency virus 1; experiment: Antiviral activity against HIV1 assessed as inhibition of viral spread in infected cells; type: functional
Procedure, shortened: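 HIV-1 multiple-cycle replication (viral spread) assay in cell culture. Inhibition was expressed as IC95, and in some cases also as IC50.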

[4] = molecular target: T1, Human immunodeficiency virus type 1 integrase; experiment: Inhibition of integration activity of HIV1 intact integrase
[5] = Inhibition of HIV1 recombinant gp120/CD4 interaction by ELISA
[6] = molecular target: T1, Human immunodeficiency virus type 1 integrase; experiment: Inhibition of disintegration activity of HIV1 intact integrase
Procedure, shortened: (§1)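 Disintegration activity was measured with both full-length HIV-1 integrase and its catalytic core domain (amino acids 50-212). IC50 was reported.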

[7] = system: Human immunodeficiency virus; experiment: Antiviral activity against HIV PIC; type: functional, organism-based; details: Human immunodeficiency virus 1, PIC
Procedure, shortened: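 Preintegration complexes were isolated from HIV-1-infected cells and tested for integration activity in vitro. IC50 was reported.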

[8] = molecular target: T1, Human immunodeficiency virus type 1 integrase; experiment: Inhibition of disintegration activity of HIV1 integrase catalytic core domain (50 to 212); procedure, shortened: as §1
[9] = system: Human immunodeficiency virus; experiment: Antiviral activity against HIV; type: functional, organism-based; details: Human immunodeficiency virus 1

T1 sequence (Q7ZJM1 whole entry): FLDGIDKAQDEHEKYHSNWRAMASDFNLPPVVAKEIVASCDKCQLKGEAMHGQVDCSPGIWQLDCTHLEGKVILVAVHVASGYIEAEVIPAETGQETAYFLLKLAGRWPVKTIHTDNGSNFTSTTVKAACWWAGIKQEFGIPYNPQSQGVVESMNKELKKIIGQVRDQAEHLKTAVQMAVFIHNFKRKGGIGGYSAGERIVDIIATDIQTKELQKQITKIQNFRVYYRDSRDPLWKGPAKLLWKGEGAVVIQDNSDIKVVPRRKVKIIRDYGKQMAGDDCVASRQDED

Row | Structure (SMILES) | IC50 [1] | IC50 [2] | IC95 [3] | other results
1 | CN(C(=O)[C@H](N)c1cc(Cl)c(O)c(Cl)c1)[C@@H](Cc1ccc(Oc2cc3cc(c2O)-c2cccc4c(c[nH]c24)C[C@@H](N)C(=O)N[C@H](c2cc(Cl)c(O)c(Cl)c2)C(=O)N[C@H]3C(=O)O)cc1)C(=O)O | 7.8 µM | 86 µM | – | –
2 | CN1C(=O)[C@@H](c2cc(Cl)c(O)c(Cl)c2)NC(=O)[C@@H]2NC(=O)[C@@H](c3cc(Cl)c(O)c(Cl)c3)NC(=O)[C@H](N)Cc3c[nH]c4c(cccc34)-c3cc2cc(c3O)Oc2ccc(cc2)C[C@H]1C(=O)O | 0.5 µM | 6 µM | 7.5 µM | –
3 | CN[C@@H](Cc1ccc(Oc2cc3cc(c2O)-c2cccc4c(c[nH]c24)C[C@@H](N)C(=O)N[C@H](c2cc(Cl)c(O)c(Cl)c2)C(=O)N[C@H]3C(=O)N[C@@H](C(=O)O)c2cc(Cl)c(O)c(Cl)c2)cc1)C(=O)O | 3.8 µM | 45 µM | – | –
4 | CN[C@@H](Cc1ccc(Oc2cc3cc(c2O)-c2cccc4c(c[nH]c24)C[C@@H](N)C(=O)N[C@H](c2cc(Cl)c(O)c(Cl)c2)C(=O)N[C@H]3C(=O)O)cc1)C(=O)O | 28 µM | > 100 µM | – | –
5 | CN1C(=O)[C@@H](c2cc(Cl)c(O)c(Cl)c2)NC(=O)[C@@H]2NC(=O)[C@@H](c3cc(Cl)c(O)c(Cl)c3)NC(=O)[C@H](NC(=O)C(=O)c3cc(Cl)c(O)c(Cl)c3)Cc3c[nH]c4c(cccc34)-c3cc2cc(c3O)Oc2ccc(cc2)C[C@H]1C(=O)O | 0.6 µM | 8 µM | 5 µM | –
6 | CN1C(=O)[C@@H](c2cc(Cl)c(O)c(Cl)c2)NC(=O)[C@@H]2NC(=O)[C@@H](c3cc(Cl)c(O)c(Cl)c3)NC(=O)[C@H](NC(=O)C(=O)c3cc(Cl)c(O)c(Cl)c3)Cc3c[nH]c4c(cccc34)-c3cc2cc(c3O)Oc2ccc(cc2)C[C@H]1C(=O)N[C@@H](C(=O)O)c1ccc(O)cc1 [CHLOROPEPTIN] | 0.4 µM | 5 µM | 5 µM | –
7 | CN1C(=O)[C@@H](c2cc(Cl)c(O)c(Cl)c2)NC(=O)[C@@H]2NC(=O)[C@@H](c3cc(Cl)c(O)c(Cl)c3)NC(=O)[C@H](NC(=O)C(=O)c3cc(Cl)c(O)c(Cl)c3)CC3(O)C(=O)Nc4cc(ccc43)-c3cc2cc(c3O)Oc2ccc(cc2)C[C@H]1C(=O)N[C@@H](C(=O)O)c1ccc(O)cc1 (stereo partly drawn) [COMPLESTATIN B] | 1.7 µM | 12.5 µM | – | –
8 | CN1C(=O)[C@@H](c2cc(Cl)c(O)c(Cl)c2)NC(=O)[C@@H]2NC(=O)[C@@H](c3cc(Cl)c(O)c(Cl)c3)NC(=O)[C@H](NC(=O)C(=O)c3cc(Cl)c(O)c(Cl)c3)CC3C(=O)Nc4cc(ccc43)-c3cc2cc(c3O)Oc2ccc(cc2)C[C@H]1C(=O)N[C@@H](C(=O)O)c1ccc(O)cc1 (stereo partly drawn) [COMPLESTATINS A] | 0.8 µM | 12.5 µM | – | –
9 | CN1C(=O)[C@@H](c2cc(Cl)c(O)c(Cl)c2)NC(=O)[C@@H]2NC(=O)[C@@H](c3cc(Cl)c(O)c(Cl)c3)NC(=O)[C@H](NC(=O)C(=O)c3cc(Cl)c(O)c(Cl)c3)Cc3c[nH]c4cc(ccc34)-c3cc2cc(c3O)Oc2ccc(cc2)C[C@H]1C(=O)N[C@@H](C(=O)O)c1ccc(O)cc1 [ISOCOMPLESTATIN] | 0.2 µM | 4 µM | 5 µM | IC50 [4]: 3 µM; IC50 [5]: 2 µM; IC50 [6]: 0.5 µM; IC50 [7]: 3 µM; IC50 [8]: 0.5 µM; IC50 [9]: 0.2 µM
